# Active and inactive are the calls of the source. The calls are words filed in the database; no cut-off is given here.
# Assays:
# [1] = target: T1, Serine/threonine-protein kinase WNK1 (Homo sapiens, UniProt Q9H4A3); experiment: Allosteric inhibition of WNK1 (unknown origin) expressed in HEK293 cells co-expressing flag-OSR1 assessed as reduction in sorbitol-stimulated OSR1 phosphorylation preincubated with compound for 2.5 hrs followed co-administration with sorbitol measured after 1 hr by AlphaLISA assay; format: cell-based
# [2] = Equilibrium solubility of compound at pH 6.8; format: physicochemical; details: buffer
# [3] = Half life in rat liver microsomes; format: ADME, microsome
# [4] = Clearance in Sprague-Dawley rat at 0.5 mg/kg, iv measured up to 7 hrs post dose by HPLC analysis; format: ADME, organism-based; details: in vivo
# [5] = AUC in Sprague-Dawley rat at 1.5 mg/kg, po measured up to 7 hrs post dose by HPLC analysis; format: ADME, organism-based; parameters: time < 7 hr, dose 1.5 mg/kg, route oral; details: in vivo
# [6] = Cmax in Sprague-Dawley rat at 1.5 mg/kg, po measured up to 7 hrs post dose by HPLC analysis; format: ADME, organism-based; parameters: dose 1.5 mg/kg, route oral; details: in vivo
# [7] = Oral bioavailability in Sprague-Dawley rat at 1.5 mg/kg measured up to 7 hrs post dose by HPLC analysis; format: ADME, organism-based; details: in vivo
# [8] = Ratio of Cp in human WNK1 expressing transgenic FVB mouse at 30 mg/kg, po to IC50 for WNK1 (unknown origin) expressed in HEK293 cells
# Summary of the method: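 Separate PK cohort of FVB mice overexpressing human WNK1, given a single oral dose of 30 mg kg−1 (n = 3); venous blood sampled over time for plasma concentration. Plasma level compared against the cellular IC50 from AlphaLISA readout of WNK-mediated phosphorylation of exogenous OSR1 in HEK293 cells.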
# [9] = Plasma concentration in human WNK1 transgenic FVB mouse at 30 mg/kg, po via gavage up to 7 hrs; format: ADME, organism-based
# Summary of the method: (§1)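 A separate cohort of human WNK1-overexpressing FVB mice was dosed 30 mg kg−1 p.o. Venous blood samples were taken over time to 7 h for plasma drug concentration. n = 3.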
# [10] = Plasma concentration in human WNK1 transgenic FVB mouse at 30 mg/kg, po via gavage at 7 hrs post dose; format: ADME, organism-based; summary of the method: as §1
# [11] = target: T1, Serine/threonine-protein kinase WNK1; experiment: Allosteric inhibition of recombinant human N-terminal GST-tagged WNK1 catalytic domain (1 to 491 residues) expressed in baculovirus expression system using fluorescein-labeled OSR1 peptide as substrate after 3 hrs by mobility shift assay
# [12] = target: Tyrosine-protein kinase BTK (Homo sapiens) (UniProt Q06187); experiment: Inhibition of human full length BTK expressed in mammalian expression system at 10 uM by kinomescan assay
# Summary of the method: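 Binding panel of 440 human kinases (KINOMEscan) at a 10 μM screening concentration. Percent inhibition per kinase, with >35% inhibition flagged as significant.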
# [13] = target: Tyrosine-protein kinase Fer (Homo sapiens) (UniProt P16591); experiment: Inhibition of human FER (542 to 822 residues) expressed in bacterial expression system at 10 uM by kinomescan assay
# Summary of the method: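 KINOMEscan panel of 440 human kinases, with test compound screened at a single concentration of 10 μM. Read-out is percent inhibition. Hits above 35% inhibition are flagged.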
# Mus musculus [14] = experiment: Anti-hypertensive activity in po dosed human WNK1 transgenic FVB mouse assessed as reduction in blood pressure administered via gavage measured every 10 minutes for 15 seconds after 6 to 12 hrs; format: functional, organism-based; details: tested as the 2H-labelled form
# Summary of the method: (§2)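 Conscious FVB mice overexpressing human WNK1, with implanted radiotelemetry devices, received single oral doses of 10, 30 or 100 mg kg−1. Systolic blood pressure was read as peak and time-weighted average against the 24 h before treatment. n = 4 per group, mean ± SEM, two-way ANOVA with Bonferroni post-test versus vehicle.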
# Mus musculus [15] = experiment: Anti-hypertensive activity in human WNK1 transgenic FVB mouse assessed plasma concentration required for SBP reducing activity at 30 mg/kg, po via gavage measured after 7 hrs; format: functional, organism-based; details: tested as the 2H-labelled form; summary of the method: as §1
# Rattus norvegicus [16] = experiment: Anti-hypertensive activity in SHR rat assessed as induction of diuresis administered orally as single dose on day 2,3 and 4 measured for 7 hrs post dose; format: functional; details: tested as the 2H-labelled form
# Summary of the method: (§3)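 Spontaneously hypertensive rats got single ascending oral doses on successive days (vehicle, then 10, 30, then 100 mg kg−1). Urine was collected in metabolic cages over 7 h for volume and sodium and potassium excretion. n = 4 per group, mean ± SEM, one-way ANOVA with Bonferroni post-test versus vehicle.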
# Rattus norvegicus [17] = experiment: Anti-hypertensive activity in […] rat assessed as induction of natriuresis administered orally as single dose on day 2,3 and 4 measured for 7 hrs post dose; format: functional; details: tested as the 2H-labelled form; summary of the method: as §3
# Rattus norvegicus [18] = experiment: Anti-hypertensive activity in […] rat assessed as induction of kaliuresis administered orally as single dose on day 2,3 and 4 measured for 7 hrs post dose; format: functional; details: tested as the 2H-labelled form; summary of the method: as §3
# Rattus norvegicus [19] = experiment: Anti-hypertensive activity in […] rat assessed as reduction in blood pressure at 100 mg/kg, po measured for 7 hrs post dose; format: functional, organism-based; details: tested as the 2H-labelled form
# Rattus norvegicus [20] = experiment: Anti-hypertensive activity in […] rat assessed as reduction in stroke volume at 100 mg/kg, po measured for 7 hrs post dose; format: functional, organism-based; details: tested as the 2H-labelled form
# Rattus norvegicus [21] = experiment: Anti-hypertensive activity in […] rat assessed as reduction in total peripheral resistance at 100 mg/kg, po measured for 7 hrs post dose; format: functional, organism-based; details: tested as the 2H-labelled form
# Rattus norvegicus [22] = experiment: Increase in heart rate in […] rat at 100 mg/kg, po measured for 7 hrs post dose; format: functional, organism-based; details: tested as the 2H-labelled form
# Mus musculus [23] = experiment: Anti-hypertensive activity in po dosed human WNK1 transgenic FVB mouse assessed as reduction in blood pressure administered via gavage measured every 10 minutes for 15 seconds after 2 hrs; format: functional, organism-based; details: tested as the 2H-labelled form; summary of the method: as §2
# Rattus norvegicus [24] = experiment: Anti-hypertensive activity in […] rat assessed as induction of diuresis at 10 mg/kg, po administered as single dose on day 2,3 and 4 measured for 7 hrs post dose; format: functional, organism-based; summary of the method: as §3
# Rattus norvegicus [25] = experiment: Anti-hypertensive activity in […] rat assessed as induction of natriuresis at 10 mg/kg, po administered as single dose on day 2,3 and 4 measured for 7 hrs post dose; format: functional, organism-based; summary of the method: as §3
# [26] = target: T1, Serine/threonine-protein kinase WNK1; experiment: Non-competitive inhibition of recombinant human N-terminal GST-tagged WNK1 (1 to 491 residues) expressed in baculovirus expression system using fluorescein-labeled OSR1 peptide as substrate measured every 3 mins from 90 to 250 mins in presence of varying concentration of ATP by Michaelis-Menten plot-based analysis
# Mus musculus [27] = experiment: Anti-hypertensive activity in human WNK1 transgenic FVB mouse assessed as reduction in systolic blood pressure at 30 mg/kg, po via gavage measured every 10 minutes for 15 seconds; format: functional, organism-based
# Summary of the method: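 Conscious FVB mice transgenic for human WNK1, fitted with implanted radiotelemetry devices, received single oral doses. Systolic blood pressure was expressed as peak and time-weighted average change against the 24 h pre-dose baseline. Heart rate was also monitored. n = 4 per group, mean ± SEM, two-way ANOVA with Bonferroni post-test versus vehicle. Plasma exposure was measured in a separate cohort (n = 3).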
# [28] = target: T1, Serine/threonine-protein kinase WNK1; experiment: Allosteric inhibition of recombinant human N-terminal GST-tagged WNK1 catalytic domain (1 to 491 residues) expressed in baculovirus expression system using fluorescein-labeled OSR1 peptide as substrate after 3 hrs by HTRF assay
# T1 sequence (Q9H4A3 whole entry): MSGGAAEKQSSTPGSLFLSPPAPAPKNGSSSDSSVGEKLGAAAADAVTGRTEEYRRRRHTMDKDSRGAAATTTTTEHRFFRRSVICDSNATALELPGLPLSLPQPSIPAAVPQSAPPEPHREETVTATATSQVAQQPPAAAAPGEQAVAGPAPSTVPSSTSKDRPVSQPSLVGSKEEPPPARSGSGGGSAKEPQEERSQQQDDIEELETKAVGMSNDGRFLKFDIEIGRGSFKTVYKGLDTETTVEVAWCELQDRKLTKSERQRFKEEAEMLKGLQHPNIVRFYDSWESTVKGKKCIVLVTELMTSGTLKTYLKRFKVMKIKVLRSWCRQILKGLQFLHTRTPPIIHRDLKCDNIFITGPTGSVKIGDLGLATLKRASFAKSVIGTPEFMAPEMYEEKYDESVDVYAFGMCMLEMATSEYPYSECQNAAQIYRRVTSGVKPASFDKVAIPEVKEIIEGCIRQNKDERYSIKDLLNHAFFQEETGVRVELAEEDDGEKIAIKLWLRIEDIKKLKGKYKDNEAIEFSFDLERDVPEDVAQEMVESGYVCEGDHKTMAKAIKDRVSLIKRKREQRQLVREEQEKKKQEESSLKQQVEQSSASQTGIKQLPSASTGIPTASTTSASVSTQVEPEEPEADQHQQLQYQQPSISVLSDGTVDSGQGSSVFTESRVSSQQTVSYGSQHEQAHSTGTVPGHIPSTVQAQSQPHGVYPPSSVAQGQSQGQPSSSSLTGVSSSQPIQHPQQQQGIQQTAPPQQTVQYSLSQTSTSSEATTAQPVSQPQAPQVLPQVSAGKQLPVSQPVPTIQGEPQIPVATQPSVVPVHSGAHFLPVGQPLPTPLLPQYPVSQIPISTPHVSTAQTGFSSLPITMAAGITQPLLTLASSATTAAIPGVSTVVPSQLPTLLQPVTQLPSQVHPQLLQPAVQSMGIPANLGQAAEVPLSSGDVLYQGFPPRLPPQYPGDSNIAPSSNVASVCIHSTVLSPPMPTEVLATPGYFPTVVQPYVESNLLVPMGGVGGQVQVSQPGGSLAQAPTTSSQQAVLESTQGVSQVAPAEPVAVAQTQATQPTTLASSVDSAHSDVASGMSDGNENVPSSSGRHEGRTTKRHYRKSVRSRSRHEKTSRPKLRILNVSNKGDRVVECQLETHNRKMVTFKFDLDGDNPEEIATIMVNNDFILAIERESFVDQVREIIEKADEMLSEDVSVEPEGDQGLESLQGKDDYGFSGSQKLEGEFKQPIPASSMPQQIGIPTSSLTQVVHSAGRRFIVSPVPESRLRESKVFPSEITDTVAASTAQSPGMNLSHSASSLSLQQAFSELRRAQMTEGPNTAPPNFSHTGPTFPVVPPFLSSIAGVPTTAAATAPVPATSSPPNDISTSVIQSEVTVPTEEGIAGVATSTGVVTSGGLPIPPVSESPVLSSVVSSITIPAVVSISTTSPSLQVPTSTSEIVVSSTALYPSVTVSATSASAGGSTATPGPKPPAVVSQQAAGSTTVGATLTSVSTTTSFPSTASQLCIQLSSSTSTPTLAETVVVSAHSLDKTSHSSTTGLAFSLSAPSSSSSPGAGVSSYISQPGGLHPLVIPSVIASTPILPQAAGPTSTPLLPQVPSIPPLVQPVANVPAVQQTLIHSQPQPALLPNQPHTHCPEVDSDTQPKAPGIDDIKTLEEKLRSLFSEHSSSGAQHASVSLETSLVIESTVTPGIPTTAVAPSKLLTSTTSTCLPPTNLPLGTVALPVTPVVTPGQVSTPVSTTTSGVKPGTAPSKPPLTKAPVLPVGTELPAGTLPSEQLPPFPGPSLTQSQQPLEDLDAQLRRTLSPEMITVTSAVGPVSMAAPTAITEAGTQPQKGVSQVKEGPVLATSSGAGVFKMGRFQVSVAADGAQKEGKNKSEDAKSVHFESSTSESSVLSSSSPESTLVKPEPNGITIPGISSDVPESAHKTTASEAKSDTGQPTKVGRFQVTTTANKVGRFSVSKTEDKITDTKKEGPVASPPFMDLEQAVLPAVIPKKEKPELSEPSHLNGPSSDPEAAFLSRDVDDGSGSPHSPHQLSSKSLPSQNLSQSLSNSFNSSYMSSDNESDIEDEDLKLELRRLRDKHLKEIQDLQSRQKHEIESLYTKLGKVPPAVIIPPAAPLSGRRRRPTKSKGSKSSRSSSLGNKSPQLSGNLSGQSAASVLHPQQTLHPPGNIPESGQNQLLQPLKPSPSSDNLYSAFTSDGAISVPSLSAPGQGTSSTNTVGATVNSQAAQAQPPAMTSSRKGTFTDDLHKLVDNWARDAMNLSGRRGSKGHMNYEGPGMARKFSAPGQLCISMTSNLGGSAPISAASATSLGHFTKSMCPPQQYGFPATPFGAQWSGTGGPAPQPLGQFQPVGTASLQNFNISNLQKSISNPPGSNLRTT
# Sequence of Tyrosine-protein kinase BTK (Homo sapiens) (Q06187 whole entry): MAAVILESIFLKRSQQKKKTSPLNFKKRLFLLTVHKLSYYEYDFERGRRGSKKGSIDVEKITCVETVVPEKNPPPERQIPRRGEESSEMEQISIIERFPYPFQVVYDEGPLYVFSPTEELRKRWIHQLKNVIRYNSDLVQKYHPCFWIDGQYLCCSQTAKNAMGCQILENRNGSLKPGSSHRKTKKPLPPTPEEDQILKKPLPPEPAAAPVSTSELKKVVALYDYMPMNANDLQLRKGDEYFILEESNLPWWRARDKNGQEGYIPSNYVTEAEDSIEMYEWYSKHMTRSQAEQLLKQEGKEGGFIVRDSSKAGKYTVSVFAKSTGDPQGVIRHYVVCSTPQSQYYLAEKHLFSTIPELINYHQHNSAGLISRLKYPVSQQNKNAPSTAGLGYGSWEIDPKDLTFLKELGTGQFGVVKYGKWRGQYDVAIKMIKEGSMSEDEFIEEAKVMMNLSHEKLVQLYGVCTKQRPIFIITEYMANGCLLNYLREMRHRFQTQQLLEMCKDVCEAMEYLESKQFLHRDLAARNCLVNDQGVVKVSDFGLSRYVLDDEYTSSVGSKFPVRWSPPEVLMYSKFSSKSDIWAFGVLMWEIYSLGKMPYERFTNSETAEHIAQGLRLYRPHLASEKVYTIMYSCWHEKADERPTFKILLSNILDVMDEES
# Sequence of Tyrosine-protein kinase Fer (Homo sapiens) (P16591 whole entry, looked up, the tested form may be a part): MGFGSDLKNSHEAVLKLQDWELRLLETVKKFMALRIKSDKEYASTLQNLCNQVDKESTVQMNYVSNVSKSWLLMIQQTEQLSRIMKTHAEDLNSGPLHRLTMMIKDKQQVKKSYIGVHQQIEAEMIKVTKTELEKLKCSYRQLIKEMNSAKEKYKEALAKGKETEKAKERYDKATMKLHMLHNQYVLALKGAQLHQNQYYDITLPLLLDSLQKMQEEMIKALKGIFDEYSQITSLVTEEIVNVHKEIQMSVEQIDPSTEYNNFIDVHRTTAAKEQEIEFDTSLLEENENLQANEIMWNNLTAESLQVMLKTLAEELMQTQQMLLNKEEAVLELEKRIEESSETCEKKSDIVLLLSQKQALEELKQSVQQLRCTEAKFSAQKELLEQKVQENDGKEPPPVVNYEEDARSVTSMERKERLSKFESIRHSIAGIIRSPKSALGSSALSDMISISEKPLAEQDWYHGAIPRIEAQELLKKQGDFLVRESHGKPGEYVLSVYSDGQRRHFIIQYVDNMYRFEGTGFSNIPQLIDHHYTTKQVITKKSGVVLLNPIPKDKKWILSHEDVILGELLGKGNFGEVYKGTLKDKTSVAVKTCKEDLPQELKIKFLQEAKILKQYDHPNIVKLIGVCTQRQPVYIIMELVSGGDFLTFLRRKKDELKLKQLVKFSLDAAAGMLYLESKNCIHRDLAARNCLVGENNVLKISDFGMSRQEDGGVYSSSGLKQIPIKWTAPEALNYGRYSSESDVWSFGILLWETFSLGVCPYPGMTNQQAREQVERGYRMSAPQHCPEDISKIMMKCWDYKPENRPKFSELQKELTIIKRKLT
smiles,measurement,setting,value
[2H]C([2H])([2H])Nc1nc(-c2cc(C(=O)N3CCN(Cc4ccc(Cl)cc4)CC3)c(Cl)cn2)cs1,IC50,[1],589 nM
same,solubility thermodynamic,[2],19 µM
same,half-life,[3],15 min
same,clearance,[4],24 mL/min/kg
same,AUC at 7 h,[5],0.811 µM·h
same,Cmax,[6],308 nM
same,bioavailability,[7],45%
same,Ratio,[8],3
same,concentration at 7 h,[9],1000 nM
same,concentration at 7 h,[10],1000 nM
same,IC50,[11],6 nM
COc1cccc(-c2cc(-n3cc(CNCC4CCCCC4)c4ccccc43)ccn2)c1,IC50,[11],60 nM
CNc1nc(-c2cc(C(=O)N3CCN(Cc4ccc(Cl)cc4)CC3)c(Cl)cn2)cs1,IC50,[1],352 nM
same,solubility thermodynamic,[2],55 µM
same,half-life,[3],13 min
same,clearance,[4],36 mL/min/kg
same,AUC at 7 h,[5],0.279 µM·h
same,Cmax,[6],113 nM
same,bioavailability,[7],21%
same,inhibition,[12],Active
same,inhibition,[13],Active
same,Activity,Mus musculus [14],Dose-dependent effect
same,Cp,Mus musculus [15],> 2 µM
same,Activity,Rattus norvegicus [16],Dose-dependent effect
same,Activity,Rattus norvegicus [17],Dose-dependent effect
same,Activity,Rattus norvegicus [18],Dose-dependent effect
same,Activity,Rattus norvegicus [19],Active
same,Activity,Rattus norvegicus [20],Active
same,Activity,Rattus norvegicus [21],Active
same,Activity,Rattus norvegicus [22],Active
same,Activity,Mus musculus [23],Dose-dependent effect
same,IC50,[11],4 nM
CNc1nc(-c2ccc3c(c2)CCN3C(=O)c2ccccc2OCc2ccc(Cl)cc2)cs1,clearance,[4],108 mL/min/kg
same,AUC at 7 h,[5],0.014 µM·h
same,Cmax,[6],2 nM
same,bioavailability,[7],1.4%
same,IC50,[11],420 nM
N=C(N)NC(=O)c1nc(Cl)c(N)nc1N,Activity,Rattus norvegicus [24],Active
same,Activity,Rattus norvegicus [25],Active
COc1cccc(-c2cc(C(=O)N3CCN(Cc4ccccc4)CC3)c3ccccc3n2)c1,IC50,[11],623 nM
CNc1nc(-c2cc(C(=O)N3CCN(Cc4ccc(Cl)cc4)CC3)ccn2)cs1,IC50,[11],106 nM
COc1cccc(-c2cc(C(=O)N(C)[C@@H]3CCN(Cc4ccc(Cl)cc4)C3)c3ccccc3n2)c1,IC50,[11],750 nM
COc1cccc(-c2cccc(-n3cc(CNCC4CCCCC4)c4ccccc43)c2)c1,Ki,[26],32.4 nM
same,IC50,[11],162 nM
COc1cccc(-c2cc(C(=O)N3CCN(Cc4ccc(Cl)cc4)CC3)ccn2)c1,IC50,[11],971 nM
COc1cccc(-c2cc(-n3cc(CNCC(C)C)c4ccccc43)c(C)cn2)c1,IC50,[1],1390 nM
same,solubility thermodynamic,[2],550 µM
same,half-life,[3],15 min
same,Activity,Mus musculus [27],Active
same,IC50,[11],95 nM
COc1cccc(-c2cc(-n3cc(CNCC4CCCCC4)c4cc(F)ccc43)ccn2)c1,IC50,[28],39 nM
c1ccc(-c2cccc(-n3cc(CNCC4CCCCC4)c4ccccc43)c2)cc1,IC50,[11],2140 nM

# Reference: ChEMBL document CHEMBL4038341, “Optimization of Allosteric With-No-Lysine (WNK) Kinase Inhibitors and Efficacy in Rodent Hypertension Models” (J Med Chem, 2017)
